Published values pooled from the literature.
Compare with care: the assays were run in different laboratories.
SLC6A4: Sodium-dependent serotonin transporter (SLC6A4, Homo sapiens, UniProt P31645)
rep main protease: Replicase polyprotein 1ab, main protease (rep, Porcine epidemic diarrhea virus, UniProt P0C6Y4)

With `COc1cc(CNC(=O)c2ccccc2SC)cc(Br)c1OC` the inhibition was 18.8% (Replicase polyprotein 1ab, papain-like protease (rep, Porcine epidemic diarrhea virus, UniProt P0C6Y4); enzyme activity; inhibitor; FRET; 10 µM).
`C1=C/COCc2cc(ccc2OCCN2CCCC2)Nc2nccc(n2)-c2cccc(c2)COC/1` gave a remaining binding of 63% (Calcium/calmodulin-dependent protein kinase type 1D (CAMK1D, Homo sapiens, UniProt Q8IU85); binding; 0.1 µM).
`CCOC(=O)[C@@]12C[C@@H]1[C@@H](n1cnc3c(NCc4cccc(Cl)c4)nc(C#Cc4ccc(Cl)s4)nc31)[C@H](O)[C@@H]2O` has an inhibition of 13% (SLC6A4; ligand displacement; radioligand; 10 µM).
For `COc1ccc(C(=O)NCc2cc(O)c(O)c(Br)c2)cc1OC`, the inhibition was 74.7% (rep main protease; enzyme activity; inhibitor; FRET; 10 µM).
For `CNC(=O)[C@@]12C[C@@H]1[C@@H](n1cnc3c(NCc4cccc(Cl)c4)nc(C#Cc4ccc(Cl)s4)nc31)[C@H](O)[C@@H]2O`, the inhibition was 10% (SLC6A4; ligand displacement; radioligand; 10 µM).
`Cc1cc(O)c(-c2ccc([C@@H](C)CN(C)C)cc2)c2c1[nH]c(=O)c1sccc12` gave an inhibition of -3.6% (SRSF protein kinase 2 (SRPK2, Homo sapiens, UniProt P78362); enzyme activity; inhibitor; 0.1 µM).
`CCCCC(=O)Nc1ccc(-c2ccc3ncn(CCC)c(=O)c3c2)cn1` gave a remaining binding of 54% (Mitogen-activated protein kinase kinase kinase 20 (MAP3K20, Homo sapiens, UniProt Q9NYL2); binding; competition with immobilised ligand; 0.5 µM).
`COc1cc(CNC(=O)c2ccccc2C)cc(Br)c1OC` gave an inhibition of 92.8% (rep main protease; enzyme activity; inhibitor; FRET; 10 µM).
With `N#CC[C@@]12C[C@@H]1[C@@H](n1cnc3c(NC4CC4)nc(C#Cc4ccc(Cl)s4)nc31)[C@H](O)[C@@H]2O` the inhibition was 15% (SLC6A4; ligand displacement; radioligand; 10 µM).
